# Test results as given in ChEMBL document CHEMBL1153637, “Identification and optimisation of a novel series of pyrimidine based cyclooxygenase-2 (COX-2) inhibitors. Utilisation of a biotransformation approach” (Bioorg Med Chem Lett, 2009).
# Calls of active or inactive are those of the source. The calls are words filed in the database; no cut-off is given here.
# Assays:
# [1] = organism: Homo sapiens; assay: Selectivity ratio of IC50 for human COX1 to IC50 for human COX2
# Outline: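 Ratio of the COX-1 IC50 to the COX-2 IC50. Both IC50s are for inhibition of PGE2 production by COS cells stably expressing human COX-1 or human COX-2, after stimulation with arachidonic acid.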
# [2] = target: T1, Prostaglandin G/H synthase 1 (Homo sapiens, UniProt P23219); assay: Inhibition of human COX1 expressed in african green monkey COS cells assessed as inhibition of arachidonic acid-stimulated PGE2 production by enzyme immunoassay; type: cell-based
# T1 sequence (P23219 whole entry): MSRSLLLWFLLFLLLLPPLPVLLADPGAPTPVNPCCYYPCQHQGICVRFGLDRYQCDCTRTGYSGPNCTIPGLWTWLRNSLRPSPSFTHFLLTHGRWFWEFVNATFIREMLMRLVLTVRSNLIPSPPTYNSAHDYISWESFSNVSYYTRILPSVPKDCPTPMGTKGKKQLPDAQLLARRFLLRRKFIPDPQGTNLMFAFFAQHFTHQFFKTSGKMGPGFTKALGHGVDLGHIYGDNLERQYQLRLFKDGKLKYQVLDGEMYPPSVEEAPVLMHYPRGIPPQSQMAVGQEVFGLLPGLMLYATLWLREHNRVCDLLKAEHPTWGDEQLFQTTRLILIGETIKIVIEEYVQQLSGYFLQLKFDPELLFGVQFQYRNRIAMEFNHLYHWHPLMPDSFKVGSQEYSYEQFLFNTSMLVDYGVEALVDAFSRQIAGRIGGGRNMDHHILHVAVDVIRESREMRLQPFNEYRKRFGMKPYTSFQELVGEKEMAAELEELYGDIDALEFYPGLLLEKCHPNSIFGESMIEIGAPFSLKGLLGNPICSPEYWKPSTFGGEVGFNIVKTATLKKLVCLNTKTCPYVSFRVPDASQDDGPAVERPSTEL
# [3] = target: T2, Prostaglandin G/H synthase 2 (Homo sapiens, UniProt P35354); assay: Inhibition of human COX2 expressed in african green monkey COS cells assessed as inhibition of arachidonic acid-stimulated PGE2 production by enzyme immunoassay; type: cell-based
# T2 sequence (P35354 whole entry): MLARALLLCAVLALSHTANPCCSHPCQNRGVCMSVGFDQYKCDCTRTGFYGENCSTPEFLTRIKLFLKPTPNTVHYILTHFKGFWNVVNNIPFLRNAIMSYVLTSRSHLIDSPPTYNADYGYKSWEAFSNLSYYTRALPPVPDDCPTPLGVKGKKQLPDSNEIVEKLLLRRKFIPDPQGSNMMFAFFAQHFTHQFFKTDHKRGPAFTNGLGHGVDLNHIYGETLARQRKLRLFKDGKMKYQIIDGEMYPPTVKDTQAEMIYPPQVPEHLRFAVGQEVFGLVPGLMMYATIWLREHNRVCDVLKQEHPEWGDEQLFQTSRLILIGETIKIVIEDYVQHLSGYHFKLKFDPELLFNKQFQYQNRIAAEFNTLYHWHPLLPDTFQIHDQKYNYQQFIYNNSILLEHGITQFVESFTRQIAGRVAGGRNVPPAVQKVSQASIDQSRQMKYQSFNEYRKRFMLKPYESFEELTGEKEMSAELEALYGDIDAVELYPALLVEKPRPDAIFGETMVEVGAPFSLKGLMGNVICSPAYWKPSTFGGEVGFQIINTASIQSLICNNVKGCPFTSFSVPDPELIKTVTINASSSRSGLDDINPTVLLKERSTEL
# [4] = organism: Rattus norvegicus; assay: Antiinflammatory activity in Freund's complete adjuvant-induced rat inflammatory pain model assessed as change in weight bearing ability on inflamed paw pretreated 1 hr before and measured 6 hrs after FCA challenge; type: functional
# [5] = target: T1, Prostaglandin G/H synthase 1; assay: Inhibition of human COX1 expressed in african green monkey COS cells assessed as inhibition of arachidonic acid-stimulated PGE2 production upto 100 uM by enzyme immunoassay; type: cell-based
# Outline: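 COS cells stably expressing human COX-1 were stimulated with arachidonic acid, and PGE2 production was measured. IC50 was taken as the concentration inhibiting PGE2 output.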
SMILES,Ratio IC50 [1],IC50 [2] [µM],IC50 [3] [µM],Activity [5],ED50 [4] [mg/kg]
CC(C)c1ncc(-c2ccc(S(C)(=O)=O)cc2)c(-c2ccc(F)cc2)n1,8.8,10,1.14,,
CN(c1ccccc1)c1ncc(-c2ccc(S(C)(=O)=O)cc2)c(-c2ccc(F)cc2)n1,51,4.34,0.085,,
CS(=O)(=O)c1ccc(-c2cnc(C(O)c3ccccc3)nc2-c2ccc(F)cc2)cc1 (configuration not stated),,,0.057,inactive,1.6
CS(=O)(=O)c1ccc(-c2cnc(Nc3ccccc3)nc2-c2ccc(F)cc2)cc1,> 1780,> 100,0.056,,
CS(=O)(=O)c1ccc(-c2cnc(Cc3ccccc3O)nc2-c2ccc(F)cc2)cc1,,,0.043,,
CS(=O)(=O)c1ccc(-c2cnc(CC3CCCCC3)nc2-c2ccc(F)cc2)cc1,247,2.97,0.012,,
CS(=O)(=O)c1ccc(-c2cnc(Sc3ccccc3)nc2-c2ccc(F)cc2)cc1,,> 100,> 7.2,,
CS(=O)(=O)c1ccc(-c2cnc(NCc3ccccc3)nc2-c2ccc(F)cc2)cc1,> 145,> 100,0.686,,
CS(=O)(=O)c1ccc(-c2cnc(Oc3ccccc3)nc2-c2ccc(F)cc2)cc1,,> 100,> 4.64,,
CS(=O)(=O)c1ccc(-c2cnc(Cc3ccccc3)[n+]([O-])c2-c2ccc(F)cc2)cc1,,,0.717,,

# Second part, led by results:
Ratio IC50 [1],IC50 [2] [µM],IC50 [3] [µM],Activity [5],SMILES,ED50 [4] [mg/kg]
284,6.54,0.023,,Cn1cccc1Cc1ncc(-c2ccc(S(C)(=O)=O)cc2)c(-c2ccc(F)cc2)n1,
> 457,> 52.1,0.114,,CS(=O)(=O)c1ccc(-c2cnc(Cc3ccc(F)cc3F)nc2-c2ccc(F)cc2)cc1,
> 326,> 34,0.104,,CS(=O)(=O)c1ccc(-c2cnc(Cc3ccccc3)nc2-c2ccc(F)cc2)cc1,
> 361,> 100,0.277,,CS(=O)(=O)c1ccc(-c2cnc(Cc3ccc(F)cc3)nc2-c2ccc(F)cc2)cc1,
5.6,29.4,5.26,,CS(=O)(=O)c1ccc(-c2cnc(CCc3ccccc3)nc2-c2ccc(F)cc2)cc1,
> 16,> 100,6.32,,CS(=O)(=O)c1ccc(-c2cnc(Cc3ccccn3)nc2-c2ccc(F)cc2)cc1,
